Data on 37 compounds can be found in BindingDB's records for doi:10.1016/j.bmcl.2007.10.100 (Columbia University, 2008).

Test [1] can be described thus: Induction of human IkappaBalpha stabilization in OCI-Ly3 cells by green light emiting IkappaBalpha-fused luciferase reporter gene assay.
A short description of test [2]: Induction of human IkappaBalpha stabilization in OCI-Ly3 cells assessed as ratio of green light emiting IkappaBalpha-fused luciferase expression to red light emiting native luciferase expression.
The target of the next test is Transcription factor p65 (Human, UniProt Q04206). Description: Inhibition of TNF-alpha-stimulated human NF-kappaB p65 RelA subunit nuclear translocation in HUVEC. In a few lines: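 HUVEC (fewer than 8 passages) were seeded at 3,000 cells/well. Compounds were added in 8-point series, either from 10 µM final in media with 0.33% DMSO diluted 1:3, or from 8 µM diluted 1:2. After 3.5 h with compound, cells were stimulated with […] for 30 min. Cells were then fixed, permeabilized, stained with Hoechst and with anti-p65 plus an Alexa 647 secondary, and imaged automatically. IC50 is from curve fitting of one experiment run in triplicate, with BAY 11-7082 as the positive control.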

Peptide text beside a SMILES is read from it. * marks the point of attachment. Cbz = O=C(OCc1ccccc1)*

Transcription factor p65, sequence (Q04206 whole entry): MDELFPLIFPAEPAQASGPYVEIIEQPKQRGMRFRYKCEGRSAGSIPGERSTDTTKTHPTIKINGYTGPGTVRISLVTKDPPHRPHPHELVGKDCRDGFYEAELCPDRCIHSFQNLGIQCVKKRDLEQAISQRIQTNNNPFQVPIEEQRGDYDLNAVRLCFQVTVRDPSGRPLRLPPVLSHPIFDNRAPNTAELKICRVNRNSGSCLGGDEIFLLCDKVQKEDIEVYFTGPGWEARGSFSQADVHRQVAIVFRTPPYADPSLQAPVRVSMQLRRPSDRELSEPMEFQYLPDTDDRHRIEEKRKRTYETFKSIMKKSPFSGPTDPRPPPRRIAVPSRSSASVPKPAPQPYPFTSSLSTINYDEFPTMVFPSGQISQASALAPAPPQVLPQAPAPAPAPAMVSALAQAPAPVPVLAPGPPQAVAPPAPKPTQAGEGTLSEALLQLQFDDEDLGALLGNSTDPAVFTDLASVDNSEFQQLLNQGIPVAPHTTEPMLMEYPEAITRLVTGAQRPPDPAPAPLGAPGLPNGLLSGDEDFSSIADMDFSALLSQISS

Turning to `COc1ccc2c(c1)-c1ccc3cccnc3c1NS2(=O)=O`, the EC50 in test [1] was 1.3 µM; in test [2], 1.4 µM. Moreover, 1 µM corresponded to half-maximal inhibition against Transcription factor p65 (IC50).
In the case of `Cc1ccc2ccc3c(c2n1)NS(=O)(=O)c1ccc(C(F)(F)F)cc1-3`, the values for the EC50 in test [1] and in test [2] were 8.9 µM and 7.2 µM, respectively. The IC50 against Transcription factor p65 was 1.2 µM.
As to `COc1ccc2c(c1)-c1ccc3ccc(C)nc3c1NS2(=O)=O`, the results for the EC50 in test [1] and in test [2] were 3.7 µM and 3.4 µM, respectively. This compound displayed an IC50 on Transcription factor p65 of 2.5 µM.
For `COc1cc2ccc(C)nc2c2c1-c1cc(C)ccc1S(=O)(=O)N2` the same measures were 1.4 µM, 2.3 µM and 0.9 µM.
Regarding `Cc1cnc2c3c(ccc2c1)-c1ccccc1S(=O)(=O)N3`, the EC50 in test [1] is 7 µM; in test [2] it was 10 µM.
With `O=S1(=O)Nc2c(ccc3cccnc23)-c2cc(Cl)ccc21`, the EC50 in test [1] worked out at 1.1 µM; in test [2] it was 11 µM. Half-maximal inhibition against Transcription factor p65 (IC50) was put at 1.1 µM.
Consider `O=S1(=O)Nc2c(ccc3cccnc23)-c2cc(F)ccc21`, for which the EC50 in test [1] came out at 4.1 µM; in test [2] it was 12 µM. The IC50 against Transcription factor p65 was 1.7 µM.
For the compound `COc1cc2cccnc2c2c1-c1cc(C)ccc1S(=O)(=O)N2`, the EC50 came to 1.3 µM in test [1] and 1.6 µM in test [2]. This compound had an IC50 against Transcription factor p65 of 1.2 µM.
For `Cc1ccc2c(c1)-c1ccc3cccnc3c1NS2(=O)=O` the same measures were 0.5 µM, 0.8 µM and 0.6 µM.
Regarding `Cc1ccc2cccc(NS(=O)(=O)c3ccc(Cl)s3)c2n1`, the EC50 in test [1] was 1.4 µM; in test [2] it was 2.1 µM. Also, on Transcription factor p65, the IC50 stood at 1 µM.
With `O=S(=O)(Nc1cccc2cccnc12)c1ccc(Br)s1`, the EC50 came out at 5.9 µM in test [1] and 6.8 µM in test [2]. Also, the half-inhibitory concentration (IC50) against Transcription factor p65 turned out to be 1.1 µM.
For `O=S(=O)(Nc1cccc2cccnc12)c1ccc(Cl)s1`, in that order: 2.7 µM, 2.7 µM and 1.3 µM.
For `COc1cc(NS(=O)(=O)c2ccc(C)cc2N)c2nc(C)ccc2c1`, the results for the EC50 in test [1] and in test [2] were 9.4 µM and 3 µM, respectively.
With `COc1cc(NS(=O)(=O)c2ccc(C)cc2N)c2ncccc2c1`, the EC50 in test [1] and in test [2] was 4 µM in each case. Moreover, the IC50 against Transcription factor p65 was found to be 1 µM.
On to `Nc1ccccc1S(=O)(=O)Nc1cccc2cccnc12`, for which the EC50 amounted to 11 µM in test [1] and 8.5 µM in test [2]. This compound also had an IC50 at Transcription factor p65 of 2 µM.
For `COc1cc(NS(=O)(=O)c2ccc(C)cc2)c2nc(C)ccc2c1` the same measures were 20 µM, 20 µM and above 10 µM.
`COc1cc(NS(=O)(=O)c2ccc(C)cc2[N+](=O)[O-])c2nc(C)ccc2c1`: the EC50 in test [1] is above 10 µM; in test [2] it was above 57 µM.
Take `COc1cc(NS(=O)(=O)c2ccc(C)cc2[N+](=O)[O-])c2ncccc2c1`: the EC50 in test [1] was 6.8 µM; in test [2], 7.6 µM. The same compound displayed an IC50 on Transcription factor p65 of 2.1 µM.
For the compound `O=[N+]([O-])c1cc(C(F)(F)F)ccc1S(=O)(=O)Nc1cccc2cccnc12`, the EC50 was determined as 3.6 µM in test [1] and 20 µM in test [2]. Besides, the half-inhibitory concentration (IC50) at Transcription factor p65 was determined as 3.7 µM.
For `Cc1ccc([N+](=O)[O-])cc1S(=O)(=O)Nc1cccc2cccnc12`, in that order: 1 µM, above 10 µM and 1.6 µM.
For `Cc1ccc2cccc(NS(=O)(=O)c3ccccc3[N+](=O)[O-])c2n1`, in that order: 6.8 µM, 8 µM and 3.8 µM.
For `O=[N+]([O-])c1ccc(S(=O)(=O)Nc2cccc3cccnc23)cc1`, in that order: 6.5 µM, 17 µM and 1.5 µM.
Take `Cc1ccc2ccc3c(c2n1)NS(=O)(=O)c1ccc(O)cc1-3`: the EC50 in test [1] is 8 µM; in test [2] it was 11 µM. On Transcription factor p65, this compound displayed an IC50 of 10 µM.
For `O=S1(=O)Nc2c(ccc3cccnc23)-c2cc(C(F)(F)F)ccc21`, the concentration giving a half-maximal response (EC50) in test [1] came out at 0.7 µM; in test [2] it was 1 µM. For the same compound, the IC50 at Transcription factor p65 was found to be 1 µM.
With `Cc1ccc2cccc(NS(=O)(=O)c3ccc(Br)s3)c2n1`, the figures for the EC50 in test [1] and in test [2] were 6.1 µM and 6.4 µM, respectively. This compound had an IC50 against Transcription factor p65 of 1.4 µM.
For `O=S(=O)(Nc1cccc2cccnc12)c1cccs1` the same measures were 5.3 µM, 9 µM and 3.6 µM.
For `Cc1ccc2cccc(NS(=O)(=O)c3ccccc3N)c2n1` the same measures were 8 µM, 8 µM and 2.8 µM.
At Transcription factor p65, `COc1ccc(S(=O)(=O)Nc2cccc3ccc(C)nc23)c([N+](=O)[O-])c1` came in with an IC50 of 1 µM.
In the case of `Cc1ccc2cccc(NS(=O)(=O)c3cc([N+](=O)[O-])ccc3C)c2n1`, the EC50 in test [1] was above 20 µM; in test [2], above 57 µM.
As for `Cc1ccc2cccc(NS(=O)(=O)c3ccc(C(F)(F)F)cc3[N+](=O)[O-])c2n1`, the EC50 in test [1] worked out at 10 µM; in test [2], 3.6 µM. Further, the midpoint of inhibition on Transcription factor p65, the IC50, lay at 1.1 µM.
For `Cc1ccc2cccc(NS(=O)(=O)c3cccc([N+](=O)[O-])c3)c2n1` the same measures were 6 µM, 13 µM and 0.9 µM.
`COc1cnc2c3c(ccc2c1)-c1ccccc1S(=O)(=O)N3` displayed an IC50 at Transcription factor p65 of 2.5 µM.
For the compound `O=[N+]([O-])c1ccccc1S(=O)(=O)Nc1cccc2cccnc12` [2-nitro-N-quinolin-8-yl-benzenesulfonamide], the values for the EC50 in test [1] and in test [2] were 11 µM and 12 µM, respectively. The compound further showed an IC50 at Transcription factor p65 of 3.2 µM.
On to `O=S1(=O)Nc2c(ccc3cccnc23)-c2ccccc21` [5H-quinolino[8,7-c][1,2]benzothiazine 6,6-dioxide], for which the concentration for a half-maximal effect (EC50) in test [1] worked out at 2.2 µM; in test [2], 2.6 µM. Moreover, at Transcription factor p65, the IC50 was 1 µM.
For the compound `Cc1ccc(S(=O)(=O)/C=C/C#N)cc1` [BAY-11-7082], the IC50 at Transcription factor p65 stood at 3 µM.
In the case of `O=S(=O)(Nc1cccc2cccnc12)c1ccccc1` [N-(quinolin-8-yl)benzenesulfonamide], the EC50 in test [1] is 17 µM; in test [2], 20 µM. Moreover, the IC50 against Transcription factor p65 is above 10 µM.
With `CC(C)C[C@@H](C=O)NC(=O)[C@H](CC(C)C)NC(=O)[C@H](CC(C)C)NC(=O)OCc1ccccc1` [{1-[(S)-(S)-1-((S)-1-Formyl-3-methyl-butylcarbamoyl)-3-methyl-butylcarbamoyl]-3-methyl-butyl}-carbamic acid benzyl ester] (Cbz-Leu-Leu-Leu-aldehyde), the values for the EC50 in test [1] and in test [2] were 1 µM and 5.2 µM, respectively.

By EC50 is commonly meant the concentration that produces a half-maximal response. For orientation: IC50 means the point on the concentration scale where inhibition reaches its midpoint.
